NPR1 activator = GC-A (human) enzyme activation. AID 1671463. HEK293 GC-A cells, cGMP TR-FRET, EC30 ANP; 0% at EC30 ANP, 100% saturating ANP. P16066. 0.14% of 370,000 active. activation, % at 10 µM; in the data active = activation above about 40%
SKN-1 block = inhibitors of C. elegans SKN-1; C. elegans VP596 Pgst-4::GFP/RFP ratio, acrylamide-induced, 24 h; inhibition, % at 21.8 µM; 0.49% of 360,000 active;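 active = interference check ratio from 0.5 to 1.5 plus GFP to RFP signal ratio inhibition reaching or exceeding a fixed threshold, cut at about 30% in these data, passing the limit was not always enough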
Tb MetRS inh = blocks T. brucei methionyl-tRNA synthetase activity | purified T. brucei MetRS, ATP depletion, Kinase-Glo luminescence | inhibition, % at 11.9 µM | 0.4% of 360,000 active | AID 624268;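 active = inhibition above a per-plate cutoff of the control wells' mean inhibition plus 3 SD, cut at about 5.5% in these data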
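Material: T. brucei methionyl-tRNA synthetase, purified; reagent: substrates ATP, L-methionine and bulk Escherichia coli tRNA; dosing: 11.9 µM single point; timing: 15 min plus 2 h at 25 °C; detection: luminescence of leftover ATP; evaluation: % inhibition; control set: DMSO-only wells as low control; replicates: singlicate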
MT1-MMP act inh = blocks activation of human MT1-MMP; P50281; HT1080 RFP-PRO-GFP cells, GFP/RFP ratio fluorescence, overnight; percent of plate control window, DMSO zero; GFP/RFP ratio change, % at 20 µM; 0.061% of 360,000 active; AID 651647;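 active = GFP/RFP ratio change of at least 30% with cell ATP level not reduced by more than half and red fluorescence within 50% of control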
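Test system: HT1080 cells expressing an RFP-PRO-GFP fluorescent reporter construct / Compound dosing: single-point 20 µM compound, 1% DMSO / Schedule: cells overnight before dosing, compound overnight, 37 °C, 5% CO2 / Evaluation: GFP/RFP fluorescence ratio / Control set: DMSO and RFP-L50D-GFP cell wells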
NPR2 activator = GC-B (human) receptor activation; P20594; HEK293-GC-B cells, CNP EC30, cGMP TR-FRET; 0% at EC30 CNP, 100% saturating CNP; activation, % at 10 µM; 0.11% of 370,000 active;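 active = activation at 10 µM reaching about 35% in either raw or pattern-adjusted values, limit read from the data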
A1 inh = inhibitors of the anti-apoptotic protein A1, read as caspase activation. MEF A1-2A-BIM cells, Caspase-Glo 3/7 luminescence, 3 h; percent of clofoctol response, vehicle zero. caspase activation, % (no concentration beside the values). 0.066% of 330,000 active. AID 2462;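 active = over half of replicate activation scores above 10%, or exactly half above 10 with the replicate mean above 10; inconclusive = replicate mean below 10 yet half the replicates above 10; inactive = over half of replicates below 10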
Each line names hits and unclear results; the compound was inactive in the other large screens. Shown are actives, neighbours in structure and some others; about 1.1% of the full set was active somewhere.

O=C(Nc1nc2c(Cl)ccc(Cl)c2s1)C1CC1	NPR1 activator 60.6
Brc1ccc(-c2cn3cccnc3n2)cc1	SKN-1 block 48
Cc1cc(C)c(NC(=O)CS(=O)CC(=O)Nc2ccc(N3CCOCC3)cc2)c(C)c1 (stereo not drawn)	SKN-1 block 35
CCNc1nc(NC(C)(C)C)nc(N(C#N)CC)n1	NPR1 activator 44, NPR2 activator 48
O=C(OC12CCCN(C1)/C(=C/c1ccncc1)C2)c1ccco1 (stereo not drawn)	none (no result: SKN-1 block, Tb MetRS inh, MT1-MMP act inh, A1 inh)
Cc1nc2cc(C(=O)N3CCN(C(=O)C(Cl)Cl)CC3)ccc2n1C1CCCC1	none (no result: SKN-1 block, Tb MetRS inh, MT1-MMP act inh, A1 inh)
Cc1cc(C)nc(NS(=O)(=O)c2ccc(NS(=O)(=O)c3ccccc3)cc2)n1	none
COC(=O)c1cc(-c2cccc(OC)c2)n[nH]1	SKN-1 block 37
Cc1cccc(CNC(=S)OC2CCC23CCC(c2ccccc2)CC3)c1 (stereo not drawn)	none (no result: SKN-1 block, Tb MetRS inh, MT1-MMP act inh, A1 inh)
CC1CCN(C(=O)c2ccc(S(=O)(=O)N3CCOCC3)cc2)CC1	none
Cn1/c(=N/N=C/c2ccc(N3CCOCC3)cc2)sc2ccccc21	none
CC(C)(N[C@@H](Cc1ccccc1)C(=O)NCCc1c[nH]c2ccccc12)C(=O)NC1CCCCC1	none (no result: SKN-1 block, Tb MetRS inh, MT1-MMP act inh, A1 inh)
COC(=O)[C@]12C[C@H](CC(=O)NCc3cccs3)C(=O)N(Cc3ccco3)C1=C[C@H](C(C)(C)C)O[C@@H]2C	none (no result: SKN-1 block, Tb MetRS inh, MT1-MMP act inh, A1 inh)
C#CCN1CC(N(C)CCOC(=O)c2cccs2)CS1(=O)=O (stereo not drawn)	none (no result: SKN-1 block, Tb MetRS inh, MT1-MMP act inh, A1 inh)
CC1CCC2(CC1)CCN(CCCOC(=O)NCc1ccc(Cl)cc1)C2=O (stereo not drawn)	none (no result: SKN-1 block, Tb MetRS inh, MT1-MMP act inh, A1 inh)
Cc1c(-c2nc(-c3cccnc3)no2)cccc1[N+](=O)[O-]	SKN-1 block 42
CCc1nc(NCCC(C)C)c(C#N)c2c1CCCC2	SKN-1 block 43
COc1ccc(NC(=O)COc2ccc(/C=N/O)cc2OC)cc1	none
COC(=O)CSc1nc(N)c2c3c(sc2n1)CCCC3	none
CCOC(=O)C(C(=O)OCC)c1cc(Br)c2noc3c2c1C(=O)c1ccccc1-3	A1 inh 10.5
Nc1c(S(=O)(=O)O)cc(NC(=O)c2ccccc2)c2c1C(=O)c1ccccc1C2=O	MT1-MMP act inh 57 (no result: NPR1 activator, NPR2 activator)
Cc1cc(C(=O)O[C@@H]2CCC[C@@]3(C(=O)N(Cc4ccccc4)c4ccccc43)[C@H]2NC(=O)CCc2ccccc2)no1	none (no result: SKN-1 block, Tb MetRS inh, MT1-MMP act inh, A1 inh)
CCCCCCCCCCCCCCCC[N+](C)(C)CC	none
CCOc1ccc(-n2c(SCC(=O)Nc3ccccc3-c3ccccc3)nnc2-c2ccncc2)cc1	none (no result: SKN-1 block, Tb MetRS inh, MT1-MMP act inh, A1 inh)
COc1ccc(C(C(=O)NC(C)(C)C)n2c(-c3ccc(=O)[nH]c3)nc3ccccc32)cc1 (stereo not drawn)	NPR1 activator 45, NPR2 activator 45 (no result: A1 inh)
N#C[C@@H]1N[C@H](CO)[C@@H]1c1ccccc1	none (no result: SKN-1 block, Tb MetRS inh, MT1-MMP act inh, A1 inh)
c1ccc(N=Nc2ccc3cccccc2-3)cc1	SKN-1 block 45
Cc1ccccc1N1CCN(S(=O)(=O)c2ccc3c(c2)oc(=O)n3C)CC1	none (no result: SKN-1 block, Tb MetRS inh, MT1-MMP act inh, A1 inh)
c1ccc(OCCSc2nc3ccccc3o2)cc1	SKN-1 block 39
O=c1cc(/C=C/c2ccccc2)oc2ccccc12	SKN-1 block 43
CC(C)(C)n1ncc2c(=O)n(Cc3c(F)cccc3Cl)cnc21	NPR2 activator 40
C[C@H]1[C@@H](OC(=O)Nc2ccc(C#N)cc2)CC[C@@]23CCCN2C(=O)CCC[C@@H]13	none (no result: SKN-1 block, Tb MetRS inh, MT1-MMP act inh, A1 inh)
Cc1ccc(-c2nc3ccccn3c2Nc2ccccc2)o1	none
c1ccc(-c2csc(-c3cccnc3)n2)cc1	SKN-1 block 42
Clc1ccc(-c2cn3cccnc3n2)cc1	none
N#Cc1ccc(CSc2nc3sc4c(c3c(=O)n2-c2ccc(Br)cc2)CCCC4)cc1	none (no result: SKN-1 block, Tb MetRS inh, MT1-MMP act inh, A1 inh)
O=S(=O)(c1ccccc1F)N1CCC(c2nc3ccccc3o2)CC1	none (no result: SKN-1 block, Tb MetRS inh, MT1-MMP act inh, A1 inh)
Cc1ccc(-c2nnc(NCc3nc4ccccc4[nH]3)c3ccccc23)cc1S(=O)(=O)N1CCOCC1	Tb MetRS inh 12 (no result: NPR1 activator, MT1-MMP act inh, NPR2 activator)
CC(=O)Nc1ccc(CNc2ncnc3ccc(-c4c(C)noc4C)cc23)cc1	NPR2 activator 41
O=C(N/N=C/c1ccc(-c2ccc([N+](=O)[O-])cc2)o1)C(O)c1ccccc1 (stereo not drawn)	NPR1 activator 42, NPR2 activator 40
CC(=O)c1ccc(OC(=O)c2ccc(-n3nc(C)cc3C)cc2)cc1	none
O=[N+]([O-])c1c(Nc2ccc(O)cc2)cc(Cl)c2nonc12	NPR1 activator 62, NPR2 activator 50
CC1OC(c2ccccc2)OC2COC(c3ccccc3)OC12 (stereo not drawn)	SKN-1 block 36.1 (no result: A1 inh)
O=C(COc1ncnc2c(Cl)cc(Cl)cc12)N1CCCCC1	SKN-1 block 30
Cn1c(Cc2cccs2)nnc1SCC(=O)Nc1ccc2cn[nH]c2c1	none (no result: SKN-1 block, Tb MetRS inh, MT1-MMP act inh, A1 inh)
O=C1c2ccccc2C(Nc2ccc3c(c2)OCCO3)N1Cc1ccc2c(c1)OCO2 (stereo not drawn)	none
COc1ccc(OC)c(C2C(C(C)=O)=C(O)C(=O)N2Cc2cccnc2)c1 (stereo not drawn)	A1 inh 5.2
Cc1ccc(Cn2c(=O)c3ccccc3n3nc(C)cc23)cc1	NPR2 activator 36
Cc1cccc(OC(=O)c2sc(Cl)nc2C)c1	NPR1 activator 56
CCN(Cc1ccccc1)C(=O)C1C2C=CC3(CN(Cc4ccccc4)C(=O)C13)O2 (stereo not drawn)	none (no result: SKN-1 block, Tb MetRS inh, MT1-MMP act inh, A1 inh)
N/C(=N\OC(=O)c1cc(Cl)ccc1Cl)c1cccnc1	none
C=CCNC(=O)/C(C#N)=C/c1c(C)nn(-c2ccc(Cl)cc2)c1Cl	NPR1 activator 46.3
CCOC(=O)C1CCCN(C(=O)c2cc3nc(-c4ccc5c(c4)OCO5)cc(C(F)(F)F)n3n2)C1 (stereo not drawn)	NPR2 activator 37
O=C(c1ccc(COc2ccc(F)cc2)o1)n1cccn1	NPR1 activator 45
Cc1nonc1OC(C)CNc1ccc([N+](=O)[O-])cc1 (stereo not drawn)	SKN-1 block 36
COCCCn1c(=O)c2ccccc2n(Cc2cccc(C)c2)c1=O	SKN-1 block 40
c1csc(-c2nnc(SCc3cccc4ccccc34)o2)c1	none (no result: SKN-1 block, Tb MetRS inh, MT1-MMP act inh, A1 inh)
COc1ccc(C2CCC3(CCC(=O)N3CCO)CC2)cc1 (stereo not drawn)	none (no result: SKN-1 block, Tb MetRS inh, MT1-MMP act inh, A1 inh)
C=CCN1C(C(=O)OC)CN(Cc2cn(Cc3ccc(Cl)cc3)nn2)CCS1(=O)=O (stereo not drawn)	none (no result: SKN-1 block, Tb MetRS inh, MT1-MMP act inh, A1 inh)
Fc1ccc(/C=C/c2nnc(-c3cccs3)o2)cc1	SKN-1 block 53.9
